The text below walks through data of ChEMBL document CHEMBL4732084, “Potent antiproliferative activity of bradykinin B2 receptor selective agonist FR-190997 and analogue structures thereof: A paradox resolved?” (Eur J Med Chem, 2021).

The test system of one assay is MDA-MB-231. Put plainly: Antiproliferative activity against human MDA-MB-231 cells assessed as cell viability after 24 hrs. The format is functional, cell-based. Particulars: MDA-MB-231, 24 h.
The next assay relates to MCF7. Put plainly: Antiproliferative activity against human MCF7 cells assessed as cell viability after 24 hrs. The format is functional, cell-based. The note with it: MCF7, 24 h. An outline of the steps: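 MCF-7 cells (ATCC) kept in DMEM with 10% FBS, 1.0 mM pyruvate, 2 mM L-glutamine and penicillin at 37 °C, 5% CO2. Cells grown to 60–70% confluence, then given fresh medium and compound (DMSO stock diluted in medium) at 0–200 μM for 24 h with serum. Surviving cells counted manually. IC50 from a non-linear fit of % living cells vs log concentration. Triplicate, mean ± SD.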

The target in the next assay is T1, B2 bradykinin receptor (Homo sapiens, UniProt P30411).
T1 sequence (P30411 whole entry): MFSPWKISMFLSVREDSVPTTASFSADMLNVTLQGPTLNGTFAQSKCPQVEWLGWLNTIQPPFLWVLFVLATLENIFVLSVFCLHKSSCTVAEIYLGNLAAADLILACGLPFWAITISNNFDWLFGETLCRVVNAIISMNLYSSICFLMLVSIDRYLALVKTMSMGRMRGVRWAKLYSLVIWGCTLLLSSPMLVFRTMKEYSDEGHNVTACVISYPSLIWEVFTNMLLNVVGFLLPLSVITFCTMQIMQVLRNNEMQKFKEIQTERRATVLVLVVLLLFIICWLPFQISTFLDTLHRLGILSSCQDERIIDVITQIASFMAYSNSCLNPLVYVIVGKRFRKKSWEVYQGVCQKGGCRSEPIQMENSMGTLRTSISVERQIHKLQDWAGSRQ
Put plainly: Agonist activity at bradykinin B2 receptor (unknown origin).

With `COc1cccc2c1C(=O)c1c(O)c3c(c(O)c1C2=O)C[C@@](O)(C(=O)CO)C[C@@H]3O[C@H]1C[C@H](N)[C@@H](O)[C@H](C)O1` [EPIRUBICIN], the IC50 with MDA-MB-231 stood at 0.15 µM.
On the same count and under the same terms, under `CC(=O)O[C@@]12CO[C@@H]1C[C@H](O)[C@@]1(C)C(=O)[C@H](O)C3=C(C)[C@@H](OC(=O)[C@H](O)[C@@H](NC(=O)OC(C)(C)C)c4ccccc4)C[C@@](O)([C@@H](OC(=O)c4ccccc4)[C@H]21)C3(C)C` [DOCETAXEL ANHYDROUS] stands 0.01 µM.
In the case of `COc1cc(/C=C/C(=O)O)ccc1O` [FERULATE], the IC50 was 0.36 µM in the assay with MCF7 and 15 µM in the assay with MDA-MB-231.
Take `COc1nc2c(OCc3c(Cl)ccc(N(C)C(=O)CNC(=O)/C=C/c4ccc(NC(C)=O)nc4)c3Cl)cccc2n1Cc1ccccn1`: the IC50 on B2 bradykinin receptor worked out at 0.00068 µM.
With `CNC(=O)c1ccc(/C=C/C(=O)NCc2cn(-c3ccc(Cl)c(COc4cccc5c(OCc6ccccn6)cc(C)nc45)c3Cl)nn2)cc1`, the IC50 with MCF7 was found to be 91 µM; in the assay on MDA-MB-231 it was 200 µM.
For `Cc1cc(OCc2ccccn2)c2cccc(N)c2n1`, in that order: 0.86 µM and 22 µM.
As for `O=C(c1cc(Cc2n[nH]c(=O)c3ccccc23)ccc1F)N1CCN(C(=O)C2CC2)CC1` [OLAPARIB], the IC50 in the assay with MDA-MB-231 amounted to 62.5 µM.
For the compound `CC[C@]1(O)C[C@@H]2CN(CCc3c([nH]c4ccccc34)[C@@](C(=O)OC)(c3cc4c(cc3OC)N(C)[C@H]3[C@@](O)(C(=O)OC)[C@H](OC(C)=O)[C@]5(CC)C=CCN6CC[C@]43[C@@H]65)C2)C1` [VINBLASTINE], in the assay on MDA-MB-231, the 50% inhibitory concentration (IC50) amounted to 0.024 µM.
Still for that read-out and setting: the figure for `CC(=O)c1c(C)c2cnc(Nc3ccc(N4CCNCC4)cn3)nc2n(C2CCCC2)c1=O` [PALBOCICLIB] is 14.6 µM.
In the case of `CNC(=O)c1ccc(/C=C/C(=O)NCC(=O)N(C)c2ccc(Cl)c(COc3cccc4c(OCc5ccccn5)cc(C)nc34)c2Cl)cc1`, the figures for the IC50 in the assay on MCF7 and in the assay with MDA-MB-231 were 2.14 µM and 0.08 µM, respectively.
The like results for `CC1=C(/C=C/C(C)=C/C=C/C(C)=C/C(=O)O)C(C)(C)CCC1` [TRETINOIN] were, in that order, 6.14 µM and 16 µM.
As for `CC(C)C[C@H](NC(=O)[C@H](Cc1ccccc1)NC(=O)c1cnccn1)B(O)O` [BORTEZOMIB], the 50% inhibitory concentration (IC50) in the assay with MDA-MB-231 came out at 0.003 µM.
The same measure, in the same setting: the figure for `CC(=O)O[C@H]1C(=O)[C@@]2(C)[C@H]([C@H](OC(=O)c3ccccc3)[C@]3(O)C[C@H](OC(=O)[C@H](O)[C@@H](NC(=O)c4ccccc4)c4ccccc4)C(C)=C1C3(C)C)[C@]1(OC(C)=O)CO[C@@H]1C[C@@H]2O` [PACLITAXEL] is 0.9 µM; for `CS(=O)(=O)CCNCc1ccc(-c2ccc3ncnc(Nc4ccc(OCc5cccc(F)c5)c(Cl)c4)c3c2)o1` [LAPATINIB] it is 10.6 µM.
`CC1=C(/C=C/C(C)=C/C=C/C(C)=C/C(=O)NCC(=O)N(C)c2ccc(Cl)c(CNc3cccc4c(OCc5ccccn5)cc(C)nc34)c2Cl)C(C)(C)CCC1`: the 50% inhibitory concentration (IC50) amounted to 64 µM in the assay on MCF7 and 0.005 µM with MDA-MB-231.
The like results for `CN(C(=O)CN1C(=O)c2ccccc2C1=O)c1ccc(Cl)c(CO)c1Cl` were, in that order, 53 µM and 0.78 µM.
With `CN(C)C(=O)c1cc2cnc(Nc3ccc(N4CCNCC4)cn3)nc2n1C1CCCC1` [RIBOCICLIB], in the assay with MDA-MB-231, the half-inhibitory concentration (IC50) was 27.3 µM.
Same read-out and setting: under `CC(=O)Nc1ccc(/C=C/C(=O)NCC(=O)N(C)c2ccc(Cl)c(COc3cccc4ccc(C)nc34)c2Cl)cn1` [FR-173657] stands 20 µM.
The same measure, in the same setting: under `COc1cccc2c1C(=O)c1c(O)c3c(c(O)c1C2=O)C[C@@](O)(C(=O)CO)C[C@@H]3O[C@H]1C[C@H](N)[C@H](O)[C@H](C)O1` [DOXORUBICIN] stands 0.1 µM; under `Nc1ccn([C@@H]2O[C@H](CO)[C@@H](O)C2(F)F)c(=O)n1` [GEMCITABINE], 2.1 µM; under `O=c1[nH]cc(F)c(=O)[nH]1` [FLUOROURACIL], 66.6 µM.
Same read-out and setting: under `CO[C@H]1C[C@@H]2CC[C@@H](C)[C@@](O)(O2)C(=O)C(=O)N2CCCC[C@H]2C(=O)O[C@H]([C@H](C)C[C@@H]2CC[C@@H](O)[C@H](OC)C2)CC(=O)[C@H](C)/C=C(\C)[C@@H](O)[C@@H](OC)C(=O)[C@H](C)C[C@H](C)/C=C/C=C/C=C/1C` [SIROLIMUS] stands 0.9 µM.
Take `O=C1c2ccccc2C(=O)N1Cc1cn(-c2ccc(Cl)c(CO)c2Cl)nn1`: the figures for the IC50 with MCF7 and in the assay with MDA-MB-231 were 0.07 µM and 520 µM, respectively.
For the compound `CNC(=O)c1ccc(/C=C/C(=O)NCC(=O)N(C)c2ccc(Cl)c(CO)c2Cl)cc1`, the IC50 in the assay on MCF7 was 0.93 µM; with MDA-MB-231, 650 µM.
The like results for `Cc1cc(OCc2ccccn2)c2cccc(O)c2n1` were, in that order, 0.16 µM and 450 µM.
`CNC(=O)c1ccc(/C=C/C(=O)NCc2cn(-c3ccc(Cl)c(CNc4cccc5c(OCc6ccccn6)cc(C)nc45)c3Cl)nn2)cc1`: the values for the IC50 in the assay with MCF7 and in the assay on MDA-MB-231 were 0.73 µM and 0.43 µM, respectively.
For the compound `O=P1(N(CCCl)CCCl)NCCCO1` (stereo unspecified) [CYCLOPHOSPHAMIDE ANHYDROUS], the IC50 with MDA-MB-231 worked out at 196 µM.
In the case of `CNC(=O)c1ccc(/C=C/C(=O)NCC(=O)N(C)c2ccc(Cl)c(CNc3cccc4c(OCc5ccccn5)cc(C)nc34)c2Cl)cc1`, the IC50 in the assay on MCF7 worked out at 1.21 µM; in the assay on MDA-MB-231, 5.94e-05 µM.
`COc1cc(/C=C/C(=O)NCC(=O)N(C)c2ccc(Cl)c(COc3cccc4c(OCc5ccccn5)cc(C)nc34)c2Cl)ccc1O`: the IC50 in the assay on MCF7 was 0.33 µM; with MDA-MB-231, 5.9 µM.
`Cc1nc(NC(=O)N2CCC[C@H]2C(N)=O)sc1-c1ccnc(C(C)(C)C(F)(F)F)c1` [ALPELISIB]: the half-maximal inhibitory concentration (IC50) with MDA-MB-231 turned out to be 62.9 µM.
In the case of `CNC(=O)c1ccc(/C=C/C(=O)O)cc1`, the IC50 in the assay on MCF7 stood at 2.12 µM; in the assay on MDA-MB-231 it was 86 µM.
With `C[C@]12CC[C@@H]3c4ccc(O)cc4C[C@@H](CCCCCCCCC[S+]([O-])CCCC(F)(F)C(F)(F)F)[C@H]3[C@@H]1CC[C@@H]2O` (stereo partly specified) [FULVESTRANT], the IC50 with MDA-MB-231 was found to be 196 µM.
In the case of `CC1=C(/C=C/C(C)=C/C=C/C(C)=C/C(=O)NCC(=O)N(C)c2ccc(Cl)c(COc3cccc4c(OCc5ccccn5)cc(C)nc34)c2Cl)C(C)(C)CCC1`, the IC50 came to 65 µM with MCF7 and 193 µM in the assay on MDA-MB-231.
The like results for `Cc1cc(OCc2ccccn2)c2cccc(OCc3cccc(Oc4ccccc4)c3)c2n1` were, in that order, 407 µM and 6.97 µM.
With `CC/C(=C(\c1ccccc1)c1ccc(OCCN(C)C)cc1)c1ccccc1` [TAMOXIFEN], the IC50 in the assay with MDA-MB-231 was found to be 69.7 µM.

A word on the IC50: it is the midpoint of a concentration-inhibition curve.
